Source: PubChem
Shown are actives, neighbours in structure and some others; about 1.8% of the full set was active somewhere.
LMPTP block – LMPTP phosphatase inhibitors, primary screen, biochemical, fluorescence intensity, uHTS | Low molecular weight phosphotyrosine protein phosphatase (Homo sapiens), P24666 | recombinant LMPTP-A, OMFP fluorogenic substrate | inhibition, % at 20 µM | hit rate 0.22% among 360,000;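 active = compounds that cut the enzyme signal by at least half of the control window in the single-dose screen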;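 also: plate controls were DMSO wells with enzyme plus substrate for no effect and substrate without enzyme for full effect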
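Buffer or medium: Bis-Tris pH 6.0, DTT, detergent; Assay system: LMPTP-A enzyme; Quantity: 0.625 nM enzyme; Detection: endpoint fluorescence intensity; Times: 50 min dark incubation at room temperature; Controls: substrate-only low control, DMSO enzyme-plus-substrate high control; Doses: single 20 µM dose; Read-out: percent inhibition versus substrate-only and uninhibited controls; Reagent: 400 µM OMFP.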
DNMT1 inh – human DNMT1 methyltransferase inhibitors, primary screen, biochemical, molecular beacon, fluorescence, HinP1I cleavage, uHTS. DNA (cytosine-5)-methyltransferase 1 (Homo sapiens), P26358. inhibition (reported as % activation of signal), % at 10 µM. hit rate 0.83% among 360,000; in the data active = inhibition above about 50%
Scp-1 inhibitor – Scp-1 phosphatase inhibitors, primary screen, biochemical, colorimetric, uHTS; Recombinant Scp1, phosphopeptide, malachite green phosphate absorbance; inhibition, % at 20 µM; hit rate 0.88% among 340,000; AID 493091, 2011;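 active = inhibition above about 50% at 20 µM, limit read from the data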;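 also: plate controls were DMSO wells with enzyme for no effect and wells lacking enzyme for full effect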
Target sequence (Q9GZU7 76-261 limits assumed): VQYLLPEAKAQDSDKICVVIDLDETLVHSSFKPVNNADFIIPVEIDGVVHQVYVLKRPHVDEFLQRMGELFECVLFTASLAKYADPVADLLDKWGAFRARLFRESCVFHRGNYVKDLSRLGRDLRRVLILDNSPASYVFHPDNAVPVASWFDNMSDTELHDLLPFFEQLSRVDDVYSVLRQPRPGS
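Incubation: 45 min enzyme reaction at room temperature / System: truncated SCP-1 phosphatase (76-261aa) / Reagent: Phospho 17-mer peptide substrate / Buffer or medium: Acidic Tris acetate buffer with magnesium and detergent / Signal: absorbance at 630 nm / Doses: one concentration, 20 µM, with 1.0% DMSO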
HKDC1 inh – HKDC1 hexokinase inhibitors, primary screen, biochemical, fluorescence, uHTS. Q2TB90. recombinant HKDC1, G6PDH/diaphorase resazurin coupled fluorescence. inhibition, % at 20 µM. hit rate 0.16% among 340,000. AID 493160, 2011;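 active = inhibition above about 35% when tested at 20 µM, limit read from the data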;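 also: plate controls were DMSO wells with enzyme for no effect and DMSO wells lacking enzyme for full effect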
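Test system: Recombinant HKDC1 (HK5) hexokinase enzyme, produced in-house | Input: HKDC1 at 5 µg/mL | Buffer or medium: Tris pH 8.0 buffer with MgCl2, Tween-20, BSA, BME | Schedule: 90 min reaction incubation at room temperature, dark | Technique: Resazurin-to-resorufin fluorescence via G6PDH and diaphorase coupling, 525/613 nm | Controls: DMSO wells with and without enzyme mix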
STEP inh – STEP phosphatase inhibitors, primary screen, biochemical, fluorescence intensity, uHTS | AID 588621, 2011 | inhibition, % at 20 µM | hit rate 0.25% among 360,000 | recombinant STEP, OMFP fluorogenic substrate | Tyrosine-protein phosphatase non-receptor type 5 (Homo sapiens), P54829;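 active = inhibition at 20 µM, scaled per plate between control wells, above about 37%, limit read from the data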;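 also: 0% = DMSO with enzyme and substrate and 100% = substrate only without enzyme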
Target sequence (P54829 whole entry, looked up): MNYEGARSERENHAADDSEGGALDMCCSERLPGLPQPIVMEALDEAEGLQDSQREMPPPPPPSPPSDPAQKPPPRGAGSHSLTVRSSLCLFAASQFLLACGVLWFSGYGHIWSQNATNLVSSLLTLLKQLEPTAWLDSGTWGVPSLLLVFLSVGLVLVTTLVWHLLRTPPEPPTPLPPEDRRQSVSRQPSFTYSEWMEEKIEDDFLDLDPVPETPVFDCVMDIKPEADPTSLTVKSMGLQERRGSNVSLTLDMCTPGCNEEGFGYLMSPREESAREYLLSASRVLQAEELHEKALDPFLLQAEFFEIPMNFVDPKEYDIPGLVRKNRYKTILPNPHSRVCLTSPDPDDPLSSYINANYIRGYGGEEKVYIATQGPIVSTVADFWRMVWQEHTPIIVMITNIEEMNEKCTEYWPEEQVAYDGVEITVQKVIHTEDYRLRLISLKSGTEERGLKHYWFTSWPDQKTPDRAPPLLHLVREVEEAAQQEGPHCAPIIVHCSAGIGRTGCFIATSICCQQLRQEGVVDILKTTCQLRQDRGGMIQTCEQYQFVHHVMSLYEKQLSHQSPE
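Assay system: isolated STEP enzyme / Timing: 20 min at room temperature, dark / Doses: 20 µM, 1% DMSO / Technique: fluorescence intensity, excitation 480 nm, emission 540 nm / Reagent: fluorogenic phosphatase substrate OMFP at 25 µM final / Measure: percent inhibition scaled to no-enzyme and uninhibited-enzyme controls, plate-pattern corrected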
SUMO1-SIM PPI – modulators of SUMO1 protein-protein interactions, primary screen, biochemical, uHTS. Small ubiquitin-related modifier 1 (Homo sapiens), P63165. SUMO1 binding to a labelled peptide, TR-FRET, 1 h. inhibition, % at 20 µM. hit rate 0.33% among 360,000; in the data active = inhibition above about 37%
Scp1 confirm – Scp-1 phosphatase inhibitors, retest, confirmation, biochemical, colorimetric, single concentration; hit rate 61% among 2,500; AID 540281, 2011; shares compounds with Scp-1 inhibitor; inhibition, % at 20 µM; recombinant SCP-1 catalytic domain, phosphate release, malachite green absorbance;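 also: plate controls were DMSO with enzyme for no effect and buffer wells lacking enzyme for full effect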
MG interference – colorimetric readout interference by compounds, confirmation, artefact control for Scp-1 inhibitor project, biochemical, single concentration. shares compounds with Scp-1 inhibitor. Colorimetric interference counterscreen, malachite green absorbance 630 nm. apparent inhibition (interference), % at 20 µM. 2,500 tested, under 10 active. AID 540313, 2011;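 also: compounds added after enzyme reaction finished so only phosphate colour detection is probed; plate controls were DMSO wells with completed Scp-1 reaction for no effect and substrate wells lacking enzyme for full effect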
Scp-1 Tm shift – Scp-1 binding by thermal shift, confirmation, orthogonal assay for Scp-1 inhibitor project, biophysical, differential scanning fluorimetry | shares compounds with Scp-1 inhibitor | Recombinant SCP1, Sypro Orange thermal shift Tm | thermal shift relative to vanadate control, % at 40 µM | hit rate 25% among 1,500;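 active = substances whose mean melting-temperature shift, as a percentage of the reference inhibitor's shift, reaches about 5.3%, limit read from the data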;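 also: 0% = Tm of DMSO wells and 100% = Tm with sodium orthovanadate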
* hit, by the source's call; nt = no result shown.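 The calls were made as follows, unless noted: active = inhibition of at least 30% at 20 µM; inactive = the rest.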

SMILES	LMPTP block	DNMT1 inh	Scp-1 inhibitor	HKDC1 inh	STEP inh	SUMO1-SIM PPI	Scp1 confirm	MG interference	Scp-1 Tm shift
CCC(C)c1ccccc1NC(=O)c1[nH]c(C)c(C(C)=O)c1C (centres undefined)	0	1	54*	-1	-1	-4	-5	-8	nt
COc1ccccc1-c1ccc(/C=C2/C=C(C)OC2=O)o1	2	-2	-12	16	0	-5	nt	nt	nt
COc1ccc(OCC(CO)N2CCN(c3ccccc3)CC2)cc1 (centres undefined)	-2	2	-10	-6	-3	7	nt	nt	nt
Oc1ccccc1N=Cc1c(O)ccc2ccccc12	5	-6	-14	10	-9	-45	nt	nt	nt
C/C(=N\NC(=O)c1cc(Br)ccc1O)c1cccs1	-1	5	66*	-4	5	3	69*	-7	-2
O=C(Cn1ccc2ccccc2c1=O)NCCC(=O)Nc1cccnc1	0	7	60*	-3	4	1	-8	-2	nt
CC(=O)C1=CCC(c2cccc(Cl)c2)N(S(=O)(=O)c2ccc(C)cc2)C1 (centres undefined)	2	-5	nt	nt	0	7	nt	nt	nt
Cc1ccc(NC(=O)CS(=O)CC(=O)Nc2ccc(N3CCOCC3)cc2)cc1Cl (centres undefined)	2	-3	97*	0	22	1	70*	-20	2
COc1ccc(C(=O)c2no[n+]([O-])c2C(=O)c2ccc(OC)cc2)cc1	1	9	-11	17	6	18	nt	nt	nt
NC(=O)COC(=O)c1ccc(S(=O)(=O)NCc2ccco2)cc1	1	29	63*	3	6	2	69*	-1	0
COc1ccc(CC(=O)OCC(=O)Nc2ccc3[nH]c(=O)[nH]c3c2)cc1OC	-1	2	nt	nt	0	25	nt	nt	nt
CCOc1cc(C(=O)OCC(=O)c2c[nH]c3ccccc23)ccc1OCC(=O)N1CCOCC1	0	-8	-9	2	1	4	nt	nt	nt
Cc1ccc(C(=O)Nc2ccc(Nc3ccccc3)cc2)cc1C	3	-25	-24	3	1	1	nt	nt	nt
COc1cccc(-c2cnc3c(NC(C)=O)cc(-c4cccc(C(=O)NCCN(C)C)c4)cn23)c1	-5	-9	nt	nt	0	-56	nt	nt	nt
Cc1ccc(N=Nc2c(N)nn3c(C)cc(C)nc23)cc1	0	-4	-24	8	10	-11	nt	nt	nt
CNC(=O)/C(C#N)=C/c1ccc(-c2ccc(Cl)cc2)o1	46	49	-6	-11	1	-17	nt	nt	nt
Nc1ccn([C@@H]2O[C@H](CNCc3ccc(N4CCNCC4)cc3)[C@@H](O)[C@H]2O)c(=O)n1	-4	0	nt	nt	0	1	nt	nt	nt
COc1ccc(CNC(=O)Cn2c(=O)n(CC(=O)N3CCCCC3)c(=O)c3sccc32)cc1	-1	4	-2	-7	-2	1	nt	nt	nt
Cc1ccc2nc(/C(C#N)=C/c3ccc(-c4ccccc4C(=O)O)o3)[nH]c2c1	5	21	54*	6	4	0	47*	-13	7.3*
CSC[C@H]1CN(CCc2ccccc2)C(=O)[C@@H]1CC(=O)Nc1ccccc1	-1	1	nt	nt	2	-1	nt	nt	nt
O=C(CSc1ncn(-c2ccccc2)n1)Nc1nc2c(s1)CCCC2	4	36	79*	7	7	11	64*	-8	-1
O=C(CSc1n[nH]c(C2CCCC2)n1)NC1CCCC1	1	1	64*	-3	-4	-2	2	-5	nt
N#Cc1ccccc1OCC(=O)OCCCOC(=O)COc1ccccc1C#N	1	1	96*	-8	0	7	-12	-16	nt
O=C(NNC(=O)c1ccc(NC(=O)c2ccccc2)cc1)c1ccccc1	22	25	62*	11	32	7	1	-19	nt
CCS(=O)(=O)c1ccc(C=NNc2nc3ccccc3o2)cc1	-2	1	-8	-5	0	-27	nt	nt	nt
SMILES	LMPTP block	DNMT1 inh	Scp-1 inhibitor	HKDC1 inh	STEP inh	SUMO1-SIM PPI	Scp1 confirm	MG interference	Scp-1 Tm shift
CCOc1ccc(S(=O)(=O)NCc2cccnc2)cc1NC(=O)c1ccccc1	0	2	27	4	-2	4	nt	nt	nt
Cc1cccc(N2CCN(c3ccc(NC(=O)/C=C(/C(=O)O)c4ccccc4)cc3)CC2)c1	-1	0	58*	6	2	-1	72*	-10	-5
CCN(CC)S(=O)(=O)c1ccc(C(=O)NCCc2cc3c(OC)ccc(OC)c3[nH]c2=O)cc1	0	-1	-4	28	-2	0	nt	nt	nt
O=C(NCc1ccc(F)c(F)c1)C1Cc2c(-c3ccc4c(c3)OCO4)ccnc2O1 (centres undefined)	1	-7	nt	nt	1	6	nt	nt	nt
Cc1cc(/C=C(/C#N)c2nc3ccccc3[nH]2)c(C)n1-c1ccccc1C(=O)O	2	43	47	0	2	11	nt	nt	nt
COc1ccc(CN(C(=O)/C=C/c2ccco2)C2CCS(=O)(=O)C2)cc1 (centres undefined)	4	12	87*	1	3	-1	46*	-13	2
COc1ccc(/C=C/C(=O)OCC(=O)Nc2cccc(S(=O)(=O)NC3=NCCCCC3)c2)cc1	0	0	-2	2	-4	-21	nt	nt	nt
C#Cc1ccc([C@@H]2C=C(C(=O)O)O[C@H](OCc3ccc(CO)cc3)C2)cc1	0	45	57*	3	2	-1	68*	0	2
O=C(CSc1nnc(-c2ccc(S(=O)(=O)N3CCCC3)cc2)o1)NCc1ccco1	1	10	62*	6	-2	3	43*	-17	-6
Cc1ccc(/C=C2/SC(=Nc3ccc(F)cc3)NC2=O)s1	3	30	1	6	1	-1	nt	nt	nt
